From ChEMBL document CHEMBL4732114, “Design and structural optimization of novel 2H-benzo[h]chromene derivatives that target AcrB and reverse bacterial multidrug resistance” (Eur J Med Chem, 2021)

Assays:
Cell membrane [1] = assay: Induction of outer membrane permeabilization in wild type Escherichia coli BW25113 assessed as increase in nitrocefin hydrolysis at 32 ug/ml in presence of CCCP by spectroscopic analysis; conditions: dose 32 µg/ml
Summary of the method: (§1)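 Intact E. coli were treated with 10 μM CCCP to block nitrocefin efflux, then given compound, nothing, or polymyxin B as permeabilizer control. Nitrocefin was added, and hydrolysis by periplasmic β-lactamase was followed as the rise in absorbance at 490 nm. Duplicate experiments were run on different days.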

Cell membrane [2] = assay: Induction of outer membrane permeabilization in wild type Escherichia coli BW25113 assessed as increase in nitrocefin hydrolysis at 8 ug/ml in presence of CCCP by spectroscopic analysis; conditions: dose 8 µg/ml; summary of the method: as §1
[3] = target: T1, Multidrug efflux pump subunit AcrB (Escherichia coli (strain K12)) (UniProt P31224); assay: Inhibition of AcrB in multidrug-resistant Escherichia coli BW25113 assessed as potentiation of erythromycin-induced antibacterial activity by measuring fold change in erythromycin MIC at 8 ug/ml by checkerboard titration method relative to erythromycin MIC; conditions: dose 8.0 µg/ml
T1 sequence (whole entry): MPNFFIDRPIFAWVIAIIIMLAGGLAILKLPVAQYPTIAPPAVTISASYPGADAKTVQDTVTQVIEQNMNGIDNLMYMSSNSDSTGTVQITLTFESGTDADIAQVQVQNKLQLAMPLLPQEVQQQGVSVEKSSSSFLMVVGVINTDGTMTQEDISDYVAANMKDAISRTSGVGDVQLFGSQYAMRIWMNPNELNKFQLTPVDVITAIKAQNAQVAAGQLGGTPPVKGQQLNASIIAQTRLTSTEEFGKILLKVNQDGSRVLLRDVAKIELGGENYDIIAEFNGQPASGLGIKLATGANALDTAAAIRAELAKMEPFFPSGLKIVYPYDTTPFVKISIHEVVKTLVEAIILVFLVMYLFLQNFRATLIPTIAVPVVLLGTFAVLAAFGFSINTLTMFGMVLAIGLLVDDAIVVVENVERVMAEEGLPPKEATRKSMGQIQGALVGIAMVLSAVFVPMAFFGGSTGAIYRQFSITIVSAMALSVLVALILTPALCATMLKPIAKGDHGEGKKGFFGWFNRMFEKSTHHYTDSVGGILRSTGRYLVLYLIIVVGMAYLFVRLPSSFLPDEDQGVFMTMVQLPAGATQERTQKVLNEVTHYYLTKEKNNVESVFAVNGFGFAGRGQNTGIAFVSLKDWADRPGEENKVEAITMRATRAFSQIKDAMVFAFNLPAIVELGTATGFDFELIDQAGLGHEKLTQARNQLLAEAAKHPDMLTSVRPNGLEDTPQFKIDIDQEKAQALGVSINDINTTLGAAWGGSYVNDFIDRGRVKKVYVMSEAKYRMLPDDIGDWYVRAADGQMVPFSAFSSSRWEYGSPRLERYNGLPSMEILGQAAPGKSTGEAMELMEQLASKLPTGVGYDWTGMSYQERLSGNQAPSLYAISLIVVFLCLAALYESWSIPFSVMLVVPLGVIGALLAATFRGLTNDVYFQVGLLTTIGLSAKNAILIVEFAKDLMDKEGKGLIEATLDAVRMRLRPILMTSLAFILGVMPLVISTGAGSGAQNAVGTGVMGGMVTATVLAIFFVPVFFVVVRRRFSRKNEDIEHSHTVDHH

With `C=CC(=O)Nc1ccc(COc2cccc3c4c(c(Cn5cnnn5)cc23)CCC(C)(C)O4)cc1` as the compound, how does the Activity (Cell membrane [1]) read?
Its Activity is “Not Active”.

How did the Activity (Cell membrane [2]) turn out when `CC1CN(C(=O)c2cc3c(OCc4c(Cl)cccc4Cl)cccc3c3c2CCC(C)(C)O3)CC(C)O1` (stereo not drawn) was run?
Its Activity is “Not Active”.

Which fold change (FC) [3] does the source give for `Cc1ccc(COc2cccc3c4c(c(-c5nnco5)cc23)CCC(C)(C)O4)cc1` here?
Its fold change (FC) is 2.
